One data set deals with T1, NADPH oxidase 1 (Homo sapiens, UniProt Q9Y5S8).
T1 sequence (Q9Y5S8 whole entry): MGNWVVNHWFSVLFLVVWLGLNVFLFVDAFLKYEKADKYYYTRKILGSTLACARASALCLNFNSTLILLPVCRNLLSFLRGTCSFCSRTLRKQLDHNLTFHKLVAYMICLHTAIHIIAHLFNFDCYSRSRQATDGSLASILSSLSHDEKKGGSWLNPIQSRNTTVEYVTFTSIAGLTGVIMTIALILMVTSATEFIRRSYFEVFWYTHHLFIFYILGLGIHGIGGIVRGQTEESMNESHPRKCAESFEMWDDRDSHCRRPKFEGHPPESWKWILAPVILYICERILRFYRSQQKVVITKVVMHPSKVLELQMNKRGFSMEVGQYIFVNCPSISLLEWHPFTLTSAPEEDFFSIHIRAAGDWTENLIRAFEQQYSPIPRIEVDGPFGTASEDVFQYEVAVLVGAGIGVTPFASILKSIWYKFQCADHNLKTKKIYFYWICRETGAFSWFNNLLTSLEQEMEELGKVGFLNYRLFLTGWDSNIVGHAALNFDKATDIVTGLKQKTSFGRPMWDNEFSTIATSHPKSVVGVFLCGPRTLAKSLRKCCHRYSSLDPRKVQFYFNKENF
As to the kind of experiment: Inhibition of full length human NOX1 transfected in COS 22 cells assessed as inhibition of constitutive ROS generation by chemiluminescence assay. The settings on record: read-out: IC50.

A further data set has as its target T2, NADPH oxidase 5 (Homo sapiens, UniProt Q96PH1).
T2 sequence (Q96PH1 whole entry): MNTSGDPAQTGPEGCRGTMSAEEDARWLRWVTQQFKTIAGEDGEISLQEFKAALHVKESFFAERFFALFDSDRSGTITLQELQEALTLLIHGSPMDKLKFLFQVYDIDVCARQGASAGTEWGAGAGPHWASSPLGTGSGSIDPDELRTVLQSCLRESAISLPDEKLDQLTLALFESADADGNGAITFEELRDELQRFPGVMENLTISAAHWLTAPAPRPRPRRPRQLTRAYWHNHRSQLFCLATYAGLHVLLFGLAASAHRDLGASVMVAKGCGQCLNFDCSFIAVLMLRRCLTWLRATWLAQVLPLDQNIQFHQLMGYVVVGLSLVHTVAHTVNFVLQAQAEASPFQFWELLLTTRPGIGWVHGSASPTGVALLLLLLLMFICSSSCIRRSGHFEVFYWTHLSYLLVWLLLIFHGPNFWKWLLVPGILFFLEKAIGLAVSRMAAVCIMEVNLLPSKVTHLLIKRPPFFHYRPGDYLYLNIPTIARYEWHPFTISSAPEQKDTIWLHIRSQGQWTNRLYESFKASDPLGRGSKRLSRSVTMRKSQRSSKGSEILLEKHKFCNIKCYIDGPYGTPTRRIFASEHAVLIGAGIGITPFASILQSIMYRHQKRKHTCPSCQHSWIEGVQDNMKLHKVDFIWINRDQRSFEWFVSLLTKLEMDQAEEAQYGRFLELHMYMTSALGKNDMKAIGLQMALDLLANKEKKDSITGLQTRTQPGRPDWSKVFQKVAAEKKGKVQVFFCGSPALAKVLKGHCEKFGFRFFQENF
As to the kind of experiment: Inhibition of full length human NOX5 transfected in HEK cells assessed as inhibition of ionomycin-stimulated ROS generation by chemiluminescence assay. It is filed as cell-based, HEK293. In short, it runs like this:
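HEK-Nox5 cells at 5 × 10⁴ cells/well in OPTIMEM, 10 min at 37 °C in PBS with L-012, then stimulated with 1 µM PMA/0.1 µM ionomycin; luminescence over time; SOD 150 U/mL used to confirm superoxide specificity. IC50 by three-parameter fit, Hill slope 1, top/bottom fixed 100/0.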

In data set [1] the target is T3, NADPH oxidase 2 (Homo sapiens, UniProt P04839).
T3 sequence (P04839 whole entry): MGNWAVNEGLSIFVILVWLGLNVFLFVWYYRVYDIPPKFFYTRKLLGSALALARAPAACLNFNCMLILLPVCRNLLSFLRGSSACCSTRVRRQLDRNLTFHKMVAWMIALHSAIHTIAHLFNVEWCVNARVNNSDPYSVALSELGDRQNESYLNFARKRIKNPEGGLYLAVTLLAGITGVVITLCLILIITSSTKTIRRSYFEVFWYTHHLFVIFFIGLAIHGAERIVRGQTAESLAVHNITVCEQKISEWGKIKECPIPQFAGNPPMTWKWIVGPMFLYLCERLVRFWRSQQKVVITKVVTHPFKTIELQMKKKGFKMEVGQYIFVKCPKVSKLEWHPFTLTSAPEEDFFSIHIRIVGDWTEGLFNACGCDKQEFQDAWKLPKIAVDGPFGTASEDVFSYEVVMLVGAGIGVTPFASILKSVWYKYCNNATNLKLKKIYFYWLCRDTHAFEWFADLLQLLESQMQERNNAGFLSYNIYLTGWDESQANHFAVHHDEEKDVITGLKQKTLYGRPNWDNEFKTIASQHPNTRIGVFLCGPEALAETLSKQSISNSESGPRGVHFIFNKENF
In words: Inhibition of full length human NOX2 transfected in COS 22 cells assessed as inhibition of Phorbol 12-myristate 13-acetate-stimulated ROS generation by chemiluminescence assay. It is filed as cell-based. The settings on record: read-out: IC50. A digest of the protocol:
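COS-Nox2 (COS-7 stably expressing human p22phox, Nox2, p47phox, p67phox) plated in OPTIMEM at 2.5 x 10³ cells/well; 10 min at 37 °C in PBS with L-012, then stimulated with 5 µM PMA; luminescence followed over time; superoxide specificity checked with SOD 150 U/mL. IC50 by three-parameter non-linear fit, Hill slope 1, top/bottom fixed 100/0.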

The target of data set [2] is Xanthine dehydrogenase/oxidase (Bos taurus, UniProt P80457). As to the kind of experiment: Inhibition of bovine milk xanthine oxidase assessed as hypoxanthine-stimulated ROS generation by measuring H2O2 production at 25 to 50 uM by fluorescence assay. Particulars: cattle; call rule not given here.
Data set [3] has as its target T3, NADPH oxidase 2. In words: Inhibition of full length human NOX2 transfected in COS 22 cells assessed as inhibition of Phorbol 12-myristate 13-acetate-stimulated ROS generation by measuring H2O2 production by fluorescence assay in presence of superoxide dismutase. The settings on record: read-out: IC50. It is filed as cell-based. A digest of the protocol: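 Intact COS-Nox2 cells in Hepes pH 7.4 buffer with 0.1 mM Amplex Red, 0.32 U/ml HRP and 150 U/mL SOD, drug 15 min at 37 °C; started with 5 µM PMA; fluorescence monitored 1 h at 37 °C; rate as RFU/min minus unstimulated cells; % of vehicle control.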

Another data set has as its target T4, NADPH oxidase 4 (Homo sapiens, UniProt Q9NPH5).
T4 sequence (Q9NPH5 whole entry): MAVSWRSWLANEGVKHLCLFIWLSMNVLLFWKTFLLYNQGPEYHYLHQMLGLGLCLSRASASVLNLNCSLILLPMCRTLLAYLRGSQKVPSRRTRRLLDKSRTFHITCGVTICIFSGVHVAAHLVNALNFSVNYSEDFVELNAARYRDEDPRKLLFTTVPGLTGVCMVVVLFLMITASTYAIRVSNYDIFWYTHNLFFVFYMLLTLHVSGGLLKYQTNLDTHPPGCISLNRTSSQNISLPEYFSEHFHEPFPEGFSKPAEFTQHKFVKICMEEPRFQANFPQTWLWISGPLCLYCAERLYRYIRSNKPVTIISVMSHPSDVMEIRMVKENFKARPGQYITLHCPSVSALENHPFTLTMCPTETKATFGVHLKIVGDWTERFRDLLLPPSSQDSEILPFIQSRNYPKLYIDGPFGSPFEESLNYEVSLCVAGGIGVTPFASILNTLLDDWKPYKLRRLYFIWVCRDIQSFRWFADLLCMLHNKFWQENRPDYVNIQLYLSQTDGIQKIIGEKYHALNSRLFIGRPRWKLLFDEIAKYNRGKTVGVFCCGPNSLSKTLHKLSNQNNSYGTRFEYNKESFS
As to the kind of experiment: Inhibition of full length human NOX4 transfected in COS 22 cells assessed as inhibition of ROS generation by measuring H2O2 production by fluorescence assay.

Data set [4] can be described thus: Cytotoxicity against african green monkey COS7 cells expressing human p22phox assessed as cell viability at 25 to 50 uM after 15 mins by luminogenic assay. It is filed as cell-based. Particulars: chlorocebus aethiops, cos-7, 0.25 h. In short, it runs like this:
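COS-22 cells plated at 2.5 x 10³ cells/well in OPTIMEM, exposed 15 min to compounds at various concentrations; dead-cell protease release read with luminogenic AAF peptide substrate, signal before and after digitonin used to derive % dead; reported as % live cells (100 − % dead) per well.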

Xanthine dehydrogenase/oxidase, sequence (P80457 whole entry): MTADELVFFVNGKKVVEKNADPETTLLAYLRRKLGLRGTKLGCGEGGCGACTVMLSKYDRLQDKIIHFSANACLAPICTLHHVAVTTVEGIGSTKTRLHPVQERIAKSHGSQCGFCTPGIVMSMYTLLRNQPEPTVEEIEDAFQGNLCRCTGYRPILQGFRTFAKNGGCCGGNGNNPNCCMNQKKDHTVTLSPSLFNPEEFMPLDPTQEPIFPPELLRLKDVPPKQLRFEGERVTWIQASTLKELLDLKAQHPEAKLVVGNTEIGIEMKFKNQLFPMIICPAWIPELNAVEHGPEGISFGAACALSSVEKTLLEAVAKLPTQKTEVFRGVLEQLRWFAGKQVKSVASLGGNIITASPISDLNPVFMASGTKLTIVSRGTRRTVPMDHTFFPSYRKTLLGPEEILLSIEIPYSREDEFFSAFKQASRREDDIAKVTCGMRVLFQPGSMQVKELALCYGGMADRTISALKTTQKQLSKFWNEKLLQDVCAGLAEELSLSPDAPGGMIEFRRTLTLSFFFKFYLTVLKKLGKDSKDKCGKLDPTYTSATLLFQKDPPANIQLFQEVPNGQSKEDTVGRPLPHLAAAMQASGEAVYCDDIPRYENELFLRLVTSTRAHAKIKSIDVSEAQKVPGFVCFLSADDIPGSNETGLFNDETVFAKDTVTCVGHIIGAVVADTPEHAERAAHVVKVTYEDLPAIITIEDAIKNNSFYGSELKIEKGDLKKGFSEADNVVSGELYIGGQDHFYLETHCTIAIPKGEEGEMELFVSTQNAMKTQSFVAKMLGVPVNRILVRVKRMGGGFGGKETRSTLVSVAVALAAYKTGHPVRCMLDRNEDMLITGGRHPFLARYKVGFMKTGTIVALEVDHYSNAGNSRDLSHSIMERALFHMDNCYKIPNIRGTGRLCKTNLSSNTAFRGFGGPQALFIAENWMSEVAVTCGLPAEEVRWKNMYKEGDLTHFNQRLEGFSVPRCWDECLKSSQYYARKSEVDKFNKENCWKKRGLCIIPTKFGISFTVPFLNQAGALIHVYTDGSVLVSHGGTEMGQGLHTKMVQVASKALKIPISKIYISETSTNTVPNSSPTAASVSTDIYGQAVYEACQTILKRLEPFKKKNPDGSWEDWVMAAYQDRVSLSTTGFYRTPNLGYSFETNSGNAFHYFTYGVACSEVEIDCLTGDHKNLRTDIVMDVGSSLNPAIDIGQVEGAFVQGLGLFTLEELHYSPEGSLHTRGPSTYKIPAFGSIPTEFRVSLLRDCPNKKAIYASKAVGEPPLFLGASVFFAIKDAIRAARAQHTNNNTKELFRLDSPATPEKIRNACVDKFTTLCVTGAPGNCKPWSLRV

Regarding `C=C(C)C[C@@H]1N[C@H]2CC(C)(C)[C@@H]1c1ccccc12` (racemic), the IC50 on NADPH oxidase 1 was > 100 µM; on NADPH oxidase 5, > 100 µM; at NADPH oxidase 2 [1] it was > 100 µM; on NADPH oxidase 2 [3] it was > 100 µM; at NADPH oxidase 4 (cos 22), “Not Active”. Further, in data set [2], the “inhibition (INH)” value is “Not Active”.
For `CC(C)C[C@@H]1N[C@H]2CC(C)(C)[C@@H]1c1c(Br)cccc12` (racemic), the IC50 was 32 µM on NADPH oxidase 1; 18 µM on NADPH oxidase 5; 31 µM at NADPH oxidase 2 [1]; 78 µM on NADPH oxidase 2 [3]; > 100 µM on NADPH oxidase 4 (read-out: IC50). Also, in data set [4], the Activity entry is recorded as “Non-toxic”. Also, the “inhibition (INH)” value in data set [2] is on record as “Not Active”.
In the case of `C=C(C)C[C@H]1[C@H]2c3ccccc3[C@H](CC2(C)C)N1Cc1cccc(F)c1` (racemic), the IC50 was > 100 µM on NADPH oxidase 1; 50 µM on NADPH oxidase 5; 68 µM on NADPH oxidase 2 [1]; 30 µM at NADPH oxidase 2 [3]; > 100 µM at NADPH oxidase 4 (read-out: IC50). Further, the “inhibition (INH)” value in data set [2] is reported as “Not Active”.

The values above are taken from ChEMBL document CHEMBL3390837, “Bridged tetrahydroisoquinolines as selective NADPH oxidase 2 (Nox2) inhibitors” (Medchemcomm, 2013).
